Measurements: ChEMBL document CHEMBL1123031, “Adriamycin analogues. rationale, synthesis, and preliminary antitumor evaluation of highly active DNA-nonbinding N-(trifluoroacetyl)adriamycin 14-O-hemiester derivatives” (1985)

Tests used:
Format in all cases: functional
Mus musculus [1] = experiment: In vivo antitumor efficacy expressed as number survivors in 60-days out of 7 male mice at dose 70 mg/kg; Value represented as = 1/7
Mus musculus [2] = experiment: In vivo antitumor efficacy expressed as number survivors in 60-days out of 7 male mice at dose 60 mg/kg; Value represented as = 1/7
Mus musculus [3] = experiment: In vivo antitumor efficacy expressed as number survivors in 60-days out of 7 male mice at dose 40 mg/kg; Value represented as = 0/7
Mus musculus [4] = experiment: In vivo percent increase in life span relative to untreated controls in B6D2F1/J male mice at dose 70 mg/kg
Mus musculus [5] = experiment: In vivo antitumor efficacy expressed as number survivors in 60-days out of 7 male mice at dose 50 mg/kg; Value represented as = 0/7
Mus musculus [6] = experiment: In vivo percent increase in life span relative to untreated controls in B6D2F1/J male mice at dose 40 mg/kg
CCRF-CEM = experiment: In vitro inhibitory activity against CCRF-CEM cell growth in culture, after 48-h incubation.; details: Homo sapiens, read-out: ID50 (the source's name)
How it was run: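 Human lymphoblastic leukemia CCRF-CEM cells grown in culture with drug for 48 h. ID50 is the drug concentration that inhibits culture growth by 50% relative to untreated controls, reported in μM.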

Mus musculus [7] = experiment: In vivo percent increase in life span relative to untreated controls in B6D2F1/J male mice at dose 50 mg/kg
Mus musculus [8] = experiment: In vivo percent increase in life span relative to untreated controls in B6D2F1/J male mice at dose 60 mg/kg
Mus musculus [9] = experiment: In vivo antitumor efficacy expressed as number survivors in 60-days out of 7 male mice at dose 60 mg/kg; Value represented as = 0/7
Mus musculus [10] = experiment: In vivo antitumor efficacy expressed as number survivors in 60-days out of 7 male mice at dose 70 mg/kg; Value represented as = 7/7
Mus musculus [11] = experiment: In vivo antitumor efficacy expressed as number survivors in 60-days out of 7 male mice at dose 40 mg/kg; Value represented as = 3/7
Mus musculus [12] = experiment: In vivo antitumor efficacy expressed as number survivors in 60-days out of 7 male mice at dose 60 mg/kg; Value represented as = 5/7
Mus musculus [13] = experiment: In vivo antitumor efficacy expressed as number survivors in 60-days out of 7 male mice at dose 50 mg/kg; Value represented as = 5/7
Mus musculus [14] = experiment: In vivo antitumor efficacy expressed as number survivors in 60-days out of 7 male mice at dose 30 mg/kg; Value represented as = 4/7
Mus musculus [15] = experiment: In vivo percent increase in life span relative to untreated controls in B6D2F1/J male mice at dose 30 mg/kg
Mus musculus [16] = experiment: In vivo antitumor efficacy expressed as number survivors in 60-days out of 7 male mice at dose 60 mg/kg; Value represented as = 4/7
Mus musculus [17] = experiment: In vivo antitumor efficacy expressed as number survivors in 60-days out of 7 male mice at dose 30 mg/kg; Value represented as = 0/7
Mus musculus [18] = experiment: In vivo antitumor efficacy expressed as number survivors in 60-days out of 7 male mice at dose 70 mg/kg; Value represented as = 4/7
Mus musculus [19] = experiment: In vivo antitumor efficacy expressed as number survivors in 60-days out of 7 male mice at dose 40 mg/kg; Value represented as = 1/7
Mus musculus [20] = experiment: In vivo antitumor efficacy expressed as number survivors in 60-days out of 7 male mice at dose 50 mg/kg; Value represented as = 2/7
Mus musculus [21] = experiment: In vivo percent increase in life span relative to untreated controls in B6D2F1/J male mice at dose 20 mg/kg
Mus musculus [22] = experiment: In vivo antitumor efficacy expressed as number survivors in 60-days out of 7 male mice at dose 20 mg/kg; Value represented as = 3/7
Mus musculus [23] = experiment: In vivo antitumor efficacy expressed as number survivors in 60-days out of 7 male mice at dose 40 mg/kg; Value represented as = 6/7
Mus musculus [24] = experiment: In vivo antitumor efficacy expressed as number survivors in 60-days out of 7 male mice at dose 60 mg/kg; Value represented as = 6/7
Mus musculus [25] = experiment: In vivo antitumor efficacy expressed as number survivors in 60-days out of 7 male mice at dose 50 mg/kg; Value represented as = 4/7
Mus musculus [26] = experiment: In vivo antitumor efficacy expressed as number survivors in 60-days out of 7 male mice at dose 70 mg/kg; Value represented as = 6/7
Mus musculus [27] = experiment: In vivo antitumor efficacy expressed as number survivors in 60-days out of 7 male mice at dose 60 mg/kg; Value represented as = 7/7
Mus musculus [28] = experiment: In vivo antitumor efficacy expressed as number survivors in 60-days out of 7 male mice at dose 50 mg/kg; Value represented as = 1/7
Mus musculus [29] = experiment: In vivo percent increase in life span relative to untreated controls in B6D2F1/J male mice at dose 2 mg/kg
Mus musculus [30] = experiment: In vivo antitumor efficacy expressed as number survivors in 60-days out of 7 male mice at dose 1 mg/kg; Value represented as = 0/7
Mus musculus [31] = experiment: In vivo antitumor efficacy expressed as number survivors in 60-days out of 7 male mice at dose 3 mg/kg; Value represented as = 0/7
Mus musculus [32] = experiment: In vivo antitumor efficacy expressed as number survivors in 60-days out of 7 male mice at dose 2 mg/kg; Value represented as = 0/7
Mus musculus [33] = experiment: In vivo percent increase in life span relative to untreated controls in B6D2F1/J male mice at dose 4 mg/kg
Mus musculus [34] = experiment: In vivo percent increase in life span relative to untreated controls in B6D2F1/J male mice at dose 3 mg/kg
Mus musculus [35] = experiment: In vivo percent increase in life span relative to untreated controls in B6D2F1/J male mice at dose 1 mg/kg
Mus musculus [36] = experiment: In vivo antitumor efficacy expressed as number survivors in 60-days out of 7 male mice at dose 5 mg/kg; Value represented as = 0/7
Mus musculus [37] = experiment: In vivo antitumor efficacy expressed as number survivors in 60-days out of 7 male mice at dose 4 mg/kg; Value represented as = 0/7

Structure (SMILES)	Survivors (Mus musculus [3])	ILS at 70 mg/kg (Mus musculus [4]) [%]	ILS at 40 mg/kg (Mus musculus [6]) [%]	IC50 (CCRF-CEM) [nM]	ILS at 50 mg/kg (Mus musculus [7]) [%]	ILS at 60 mg/kg (Mus musculus [8]) [%]	Survivors (Mus musculus [12])	Survivors (Mus musculus [13])	ILS at 30 mg/kg (Mus musculus [15]) [%]	other results
COc1cccc2c1C(=O)c1c(O)c3c(c(O)c1C2=O)C[C@@](O)(C(=O)COC(=O)CC(=O)O)C[C@@H]3OC1CC(NC(=O)C(F)(F)F)C(O)C(C)O1 (some centres undefined)	0	154	109	330	109	136				Survivors (Mus musculus [1]): 1; Survivors (Mus musculus [2]): 1; Survivors (Mus musculus [5]): 0
COc1cccc2c1C(=O)c1c(O)c3c(c(O)c1C2=O)C[C@@](O)(C(=O)CO)C[C@@H]3OC1CC(NC(=O)C(F)(F)F)C(O)C(C)O1 (some centres undefined)				230						
COc1cccc2c1C(=O)c1c(O)c3c(c(O)c1C2=O)C[C@@](O)(C(=O)COC(=O)CCC(=O)O)C[C@@H]3OC1CC(NC(=O)C(F)(F)F)C(O)C(C)O1 (some centres undefined)	0	190	127	300	118	127				Survivors (Mus musculus [1]): 1; Survivors (Mus musculus [5]): 0; Survivors (Mus musculus [9]): 0
COc1cccc2c1C(=O)c1c(O)c3c(c(O)c1C2=O)C[C@@](O)(C(=O)COC(=O)CCCCCCCC(=O)O)C[C@@H]3OC1CC(NC(=O)C(F)(F)F)C(O)C(C)O1 (some centres undefined)		> 445	172	440	> 445	> 445	5	5	445	Survivors (Mus musculus [10]): 7; Survivors (Mus musculus [11]): 3; Survivors (Mus musculus [14]): 4
COc1cccc2c1C(=O)c1c(O)c3c(c(O)c1C2=O)C[C@@](O)(C(=O)COC(=O)CCCC(=O)O)C[C@@H]3OC1CC(NC(=O)C(F)(F)F)C(O)C(C)O1 (some centres undefined)		> 445	109	280	172	> 445			81	Survivors (Mus musculus [16]): 4; Survivors (Mus musculus [17]): 0; Survivors (Mus musculus [18]): 4; Survivors (Mus musculus [19]): 1; Survivors (Mus musculus [20]): 2
CCCCC(=O)OCC(=O)[C@]1(O)Cc2c(O)c3c(c(O)c2[C@@H](OC2CC(NC(=O)C(F)(F)F)C(O)C(C)O2)C1)C(=O)c1c(OC)cccc1C3=O (some centres undefined)			> 445	240	> 445	> 445	5	5	> 445	ILS at 20 mg/kg (Mus musculus [21]): 281%; Survivors (Mus musculus [22]): 3; Survivors (Mus musculus [14]): 4; Survivors (Mus musculus [23]): 6
COc1cccc2c1C(=O)c1c(O)c3c(c(O)c1C2=O)C[C@@](O)(C(=O)COC(=O)CCCCC(=O)O)C[C@@H]3OC1CC(NC(=O)C(F)(F)F)C(O)C(C)O1 (some centres undefined)		> 445	> 445	310	> 445	> 445		5		Survivors (Mus musculus [10]): 7; Survivors (Mus musculus [24]): 6; Survivors (Mus musculus [23]): 6
COc1cccc2c1C(=O)c1c(O)c3c(c(O)c1C2=O)C[C@@](O)(C(=O)COC(=O)CCCCCCCCC(=O)O)C[C@@H]3OC1CC(NC(=O)C(F)(F)F)C(O)C(C)O1 (some centres undefined)	0	> 445	109	500	> 445	> 445	5			Survivors (Mus musculus [25]): 4; Survivors (Mus musculus [26]): 6
COc1cccc2c1C(=O)c1c(O)c3c(c(O)c1C2=O)C[C@@](O)(C(=O)COC(=O)CCCCCC(=O)O)C[C@@H]3OC1CC(NC(=O)C(F)(F)F)C(O)C(C)O1 (some centres undefined)		> 445	181	360	136	> 445				Survivors (Mus musculus [11]): 3; Survivors (Mus musculus [26]): 6; Survivors (Mus musculus [27]): 7; Survivors (Mus musculus [28]): 1
COc1cccc2c1C(=O)c1c(O)c3c(c(O)c1C2=O)C[C@@](O)(C(=O)CO)C[C@@H]3O[C@H]1C[C@H](N)[C@H](O)[C@H](C)O1 [DOXORUBICIN]				50						ILS at 2 mg/kg (Mus musculus [29]): 90%; Survivors (Mus musculus [30]): 0; Survivors (Mus musculus [31]): 0; Survivors (Mus musculus [32]): 0; ILS at 4 mg/kg (Mus musculus [33]): 63%; ILS at 3 mg/kg (Mus musculus [34]): 181%; ILS at 1 mg/kg (Mus musculus [35]): 81%; Survivors (Mus musculus [36]): 0; Survivors (Mus musculus [37]): 0
